# Compound activity (PubChem BioAssay)
# Hits are enriched below; roughly 1.9% of the tested compounds scored in any of these assays.
# Scp-1 inhibitor: Scp-1 phosphatase inhibitors, primary screen, biochemical, colorimetric, uHTS | Carboxy-terminal domain RNA polymerase II polypeptide A small phosphatase 1 (Homo … | Recombinant Scp1, phosphopeptide, malachite green phosphate absorbance | inhibition, % at 20 µM | actives 0.88% (n = 340,000) | AID 493091, 2011;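 active = inhibition above about 50% at 20 µM, limit read from the data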
# Target sequence (Q9GZU7 76-261 limits assumed): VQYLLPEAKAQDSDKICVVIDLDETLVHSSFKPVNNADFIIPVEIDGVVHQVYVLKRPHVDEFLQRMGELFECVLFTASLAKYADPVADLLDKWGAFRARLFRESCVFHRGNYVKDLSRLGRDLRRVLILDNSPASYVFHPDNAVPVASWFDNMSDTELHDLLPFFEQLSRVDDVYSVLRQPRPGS
#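 Incubation: 45 min enzyme reaction at room temperature / System: truncated SCP-1 phosphatase (76-261aa) / Reagent: Phospho 17-mer peptide substrate / Buffer or medium: Acidic Tris acetate buffer with magnesium and detergent / Signal: absorbance at 630 nm / Doses: one concentration, 20 µM, with 1.0% DMSO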
# SUMO1-SIM PPI: modulators of SUMO1 protein-protein interactions, primary screen, biochemical, uHTS | SUMO1 binding to a labelled peptide, TR-FRET, 1 h | inhibition, % at 20 µM | actives 0.33% (n = 360,000) | AID 602429, 2012; in the data active = inhibition above about 37%
# Target sequence (P63165 whole entry, looked up): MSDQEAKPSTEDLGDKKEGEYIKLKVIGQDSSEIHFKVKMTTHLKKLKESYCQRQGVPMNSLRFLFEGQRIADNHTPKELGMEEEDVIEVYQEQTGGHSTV
# SUMO HTRF inh: inhibitors of in vitro SUMOylation cascade, primary screen, biochemical, HTRF, uHTS; HTRF SUMOylation assay, SAE1/SAE2 + UBC9; inhibition, % at 35 µM; actives 0.36% (n = 290,000); in the data active = inhibition above about 50%, passing the limit was not always enough; inconclusive = no clear call, values can overlap the other calls
# Target sequence (P63279 whole entry, looked up): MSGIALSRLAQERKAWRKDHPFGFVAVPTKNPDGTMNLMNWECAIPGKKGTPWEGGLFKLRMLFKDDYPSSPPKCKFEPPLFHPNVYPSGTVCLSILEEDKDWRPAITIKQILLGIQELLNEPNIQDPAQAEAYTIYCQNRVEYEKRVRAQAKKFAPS
# DNMT1 block: human DNMT1 methyltransferase inhibitors, primary screen, biochemical, molecular beacon, fluorescence, HinP1I cleavage, uHTS; inhibition (reported as % activation of signal), % at 10 µM; DNA (cytosine-5)-methyltransferase 1 (Homo sapiens), P26358; actives 0.83% (n = 360,000); in the data active = inhibition above about 50%
# LMPTP inh: LMPTP phosphatase inhibitors, primary screen, biochemical, fluorescence intensity, uHTS | AID 651560, 2012 | actives 0.22% (n = 360,000) | recombinant LMPTP-A, OMFP fluorogenic substrate | inhibition, % at 20 µM | Low molecular weight phosphotyrosine protein phosphatase (Homo sapiens), P24666;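 active = compounds that cut the enzyme signal by at least half of the control window in the single-dose screen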
# Target sequence (P24666 whole entry, looked up): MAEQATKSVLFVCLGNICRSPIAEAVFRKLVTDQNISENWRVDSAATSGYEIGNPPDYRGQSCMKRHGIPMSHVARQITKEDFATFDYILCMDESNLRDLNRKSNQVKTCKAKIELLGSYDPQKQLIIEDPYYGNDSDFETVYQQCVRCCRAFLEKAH
#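 Assay system: LMPTP-A, protein tyrosine phosphatase of low molecular weight / Medium: pH 6.0 Bis-Tris buffer with DTT and Triton X-100 / Schedule: 50 min enzyme reaction at room temperature, protected from light / Measured by: endpoint fluorescence intensity from OMFP dephosphorylation / Read-out basis: % inhibition relative to no-enzyme and uninhibited control wells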
# STEP inh: STEP phosphatase inhibitors, primary screen, biochemical, fluorescence intensity, uHTS; Tyrosine-protein phosphatase non-receptor type 5 (Homo sapiens), P54829; recombinant STEP, OMFP fluorogenic substrate; inhibition, % at 20 µM; actives 0.25% (n = 360,000);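 active = inhibition at 20 µM, scaled per plate between control wells, above about 37%, limit read from the data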
#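 Assay system: isolated STEP enzyme. Buffer or medium: pH 6.0 Bis-Tris with DTT and Tween 20. Also added: fluorogenic phosphatase substrate OMFP at 25 µM final. Dosing: 20 µM, 1% DMSO. Timing: 20 min reaction, room temperature, in the dark. Measured by: fluorescence intensity, excitation 480 nm, emission 540 nm. Evaluation: normalized % inhibition.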
# Hits are given with their value; . = inactive; ? = inconclusive; / = not tested or not shown.
SMILES,Scp-1 inhibitor,SUMO1-SIM PPI,SUMO HTRF inh,DNMT1 block,LMPTP inh,STEP inh
O=Nc1c2cc(-c3ccccc3)[nH]nc-2c2ccccc12,62,.,.,.,.,.
COc1ccc(C)cc1S(=O)(=O)N(C)CC(=O)N1CCC(C(N)=O)CC1,.,.,.,.,.,.
CC(=O)COC(=O)C1CCN(S(=O)(=O)c2cc([N+](=O)[O-])ccc2Cl)CC1,.,.,.,56,.,.
CC1(C)C[C@H]2C3=CCC4[C@@]5(C)CC[C@H](O)[C@](C)(CO)C5CC[C@@]4(C)[C@]3(C)C[C@H]3O[C@@H]1[C@H](O)[C@]32CO (stereo partly drawn),.,47,/,.,.,.
Cc1cc(=O)oc2cc(OCC(=O)c3ccc4c(c3)NC(=O)CO4)ccc12,.,42,.,.,.,.
COc1ccc(/C=N/NC(=O)CCn2cnc(-c3ccccc3)c2-c2ccccc2)cc1,.,.,.,.,.,117.8
Cn1c(N)c(N2CCCCC2)c(=O)n(CC(=O)Nc2ccc(Cl)c(Cl)c2)c1=O,.,56,.,.,.,.
CCN(CC)c1ccc(/C=N/NC(=O)Cc2nnc(NC(=O)Nc3ccccc3)s2)cc1,.,.,.,50,.,.
Cc1cccc(C)c1NC(=O)C1CCCN1C(=O)NCc1ccccc1 (stereo not drawn),.,.,.,.,.,.
O=C(O)CCC(=O)Nc1cc(C(F)(F)F)cc(C(F)(F)F)c1,.,44.3,.,.,.,.
COCC(=O)OCC(=O)N1N=C(c2ccc(Cl)cc2)CC1c1ccco1 (stereo not drawn),.,.,.,.,.,.
Cc1coc2c1C(=O)C(=O)c1c-2ccc2c1CCCC2(C)C,.,.,.,52,.,.
CCCCn1c(N)c(N(CCOC)C(=O)CSc2nnc(-c3ccco3)n2CC)c(=O)[nH]c1=O,.,.,/,.,.,.
CC(C)CN(C(=O)COC(=O)c1ccccc1SCC(=O)N1CCCC1)C1CCS(=O)(=O)C1 (stereo not drawn),.,.,/,.,.,.
CCCc1nc2oc3ccccc3c(=O)c2c(=O)n1-c1ccc(C)cc1,.,.,.,.,.,.
CCN(CC(=O)Nc1ccc(NC(C)=O)cc1)C(=O)CCCc1nc2ccccc2s1,.,.,/,.,.,.
COc1cc(OC)cc(-n2nnnc2SCC(=O)N2CCCC2)c1,.,.,.,.,.,.
Nc1nnnn1/N=C/c1cc(Cl)cc(Cl)c1O,.,.,.,.,.,.
O=C(O)/C(=C\c1cccc(F)c1)c1ccc(S(=O)(=O)N2CCCC2)s1,.,.,/,.,.,.
CC(NC(=O)c1ccccc1F)c1nnc(SCC(=O)Nc2nnc(C3CC3)s2)n1C (stereo not drawn),.,.,/,.,.,.
C#CCOCCOCCOCCNc1nc(N2CCN(C(=O)CCCCCCCCCCNC(=O)[C@H](CCCCN)n3cc(C[C@@H](C)CC)nn3)CC2)nc(N2CCN(C(=O)CCCCCCCCCCNC(=O)[C@H](CCCCN)n3cc(C[C@@H](C)CC)nn3)CC2)n1,53,67,/,.,.,.
O=C(Nc1ccccc1F)NC1CC1,.,56,.,.,.,.
Cc1ccc(S(=O)(=O)N2[C@@H](c3ccc(Br)cc3)C(C(=O)O)=CC[C@H]2c2ccc(Cl)c(Cl)c2)cc1,.,40,/,.,.,.
O=C(O)CCCN1C(=O)C2C3C=CC(C2C1=O)C1C(=O)N(CCCC(=O)O)C(=O)C31 (stereo not drawn),.,.,.,.,.,.
NC1=NC[C@@H](CC2CCCCC2)N1CCc1cc(C(F)(F)F)cc(C(F)(F)F)c1,.,.,/,62.0,.,.
SMILES,Scp-1 inhibitor,SUMO1-SIM PPI,SUMO HTRF inh,DNMT1 block,LMPTP inh,STEP inh
CCc1oc(C(=O)O)cc1COC,66,.,.,.,.,.
O=C(CCS(=O)(=O)c1ccc(F)cc1)Nc1nc(-c2ccncc2)cs1,.,.,.,.,.,57.0
Oc1ccc(Cl)cc1N=Nc1ccccc1,.,.,.,.,.,.
COc1cc(/C=N/NC(=O)Cc2nnc(NC(=O)c3ccccc3)s2)ccc1O,.,.,.,.,.,.
Cc1cc(C(O)c2ncc(-c3ccc(Oc4ccccc4)cc3)[nH]2)ccc1F (stereo not drawn),/,.,/,.,.,.
CN(CC(=O)Nc1ccccc1C(F)(F)F)Cc1c(O)ccc2ccccc12,.,.,.,.,.,.
O=C1C=C(Nc2ccc(F)cc2)c2ccccc2C1=O,.,.,/,54.5,.,.
c1ccc(-c2nc(NCCCN3CCOCC3)c3ccccc3n2)cc1,.,.,.,.,51.0,.
Cc1nn2c(-c3ccccn3)ccnc2c1Br,.,.,.,.,.,.
Cc1cccc(C(=O)Nc2ccccc2C(=O)Nc2ccc(C(=O)O)cc2)c1,.,.,.,.,.,.
COC(=O)c1ccc(C(=O)Nc2ccc3nc(-c4ccncc4)[nH]c3c2)cc1,.,50.5,.,.,.,.
CCCOc1ccc(Cc2c(O)nc(SC)[nH]c2=O)cc1,.,.,.,.,.,.
CC(C)CC(NC(=O)C(NC(=O)C1OC2OC(C)(C)OC2C2OC(C)(C)OC12)C(C)C)C(=O)O (stereo not drawn),.,.,.,.,.,.
CN(C)/C=N/c1nc2nccc(-c3cccc(Cl)c3)n2n1,.,.,50,.,.,.
Cc1ccc(C(=O)Sc2cccccc2=O)cc1,.,.,.,.,.,.
COC(=O)c1ccc(C)c(NC(=O)CCCN2C(=O)CN(C)C2=O)c1,.,.,/,.,.,.
CN(C)/C=N/c1nc2nccc(-c3ccc(F)cc3)n2n1,.,.,52,.,.,.
CCC(=O)Nc1nonc1-c1nc2ccccc2n1Cc1ccc(Cl)c(Cl)c1,56,/,/,/,/,/
CCOc1cccc2cc(C(=O)NCc3ccc(C)cc3)c(=N)oc12,.,.,.,.,.,.
CCc1ccc(CNC(=O)Cc2ccc(NC(=O)C3=C(C)OCCS3)cc2)cc1,85.2,.,.,.,.,.
Fc1cccc(-n2c(-c3cccs3)nc3nc4ccccc4nc32)c1,/,/,54.9,/,/,/
C#Cc1ccc([C@@H]2C=C(C(=O)NCc3ccccc3)O[C@H](OCC)[C@H]2CCCO)cc1,.,.,.,.,.,.
COc1ccc(C)cc1NC(=O)CCCN1C(=O)C2CC=CCC2C1=O (stereo not drawn),.,.,.,.,.,.
CC(C)c1ccc(NC(=O)COC(=O)c2cc(=O)[nH]c3ccccc23)cc1,.,.,/,.,.,.
CC(=O)NC(Cc1c[nH]c2ccccc12)C(=O)NCc1ccco1 (stereo not drawn),.,.,.,.,.,.
